Two compounds from ChEMBL document CHEMBL4145690, “Rational Design and Structure Validation of a Novel Peptide Inhibitor of the Adenomatous-Polyposis-Coli (APC)-Rho-Guanine-Nucleotide-Exchange-Factor-4 (Asef) Interaction” (J Med Chem, 2018) can be followed below.

Assay [1] addresses T1, Adenomatous polyposis coli protein (Homo sapiens, UniProt P25054). In words: Binding affinity to His-tagged APC (unknown origin) assessed as residence time by surface plasmon resonance assay. In outline: (§1)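 His-APC amine-coupled to a CM5 chip (EDC/NHS; protein in 50 mM Hepes, 300 mM NaCl, 1 mM EDTA, pH 7.5); BSA reference cell. Peptides injected in 0.05 M Hepes pH 7.5 at 30 µL/min; dissociation 6 min; regeneration with glycine-HCl pH 2.0. Kinetic constants fitted to a 1:1 Langmuir model.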
(In general: Surface plasmon resonance follows binding to a sensor surface in real time, without labels.)

The target of assay [2] is T1, Adenomatous polyposis coli protein. Put plainly: Binding affinity to APC (unknown origin) assessed as induction of blue shifts in fluorescence for APC-compound complexes at 35 uM incubate fro 30 mins by tryptophan fluorescence measurements assay. In outline: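 APC protein (5 µM) alone or with peptide at 35 µM in 50 mM Hepes pH 7.5, 300 mM NaCl, 1 mM EDTA, 50 µL. Incubated 30 min at room temperature with gentle shaking. Tryptophan excited at 280 nm; emission scanned 300–500 nm. Run in triplicate.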

For assay [3] the target is unchanged. In words: Binding affinity to His-tagged APC (unknown origin) assessed as association constant by surface plasmon resonance assay. The gist of the method:
as §1

Assay [4] shares this target. In words: Binding affinity to APC (unknown origin) assessed as association constant at 30 degC by ITC method. In outline:
(§2)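 ITC in 50 mM HEPES pH 7.5, 300 mM NaCl, 1 mM EDTA at 30 °C. Titrations were repeated three times. Kd, ΔG, ΔH and −TΔS are averages of the three independent experiments. L/P ratio gives sites per APC.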
(In ITC the heat of successive injections is recorded.)

Assay [5] shares this target. Put plainly: Binding affinity to His-tagged APC (unknown origin) assessed as dissociation constant by surface plasmon resonance assay. The gist of the method: as §1
For assay [6] the target is unchanged. In words: Binding affinity to APC protein (303 to 739 residues) (unknown origin) incubated for 60 mins followed by probe addition and measured after 60 mins by competitive fluorescence polarization assay. In outline:
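Peptide in DMSO preincubated with protein 60 min at room temperature with shaking; probe added, then 60 min more. Controls: blank, tracer only, complex only. IC50 from dose-response curves, mean of three independent experiments.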
(In general: In fluorescence polarisation assays a small probe gives low polarisation when free and higher when bound to something large.)

For assay [7] the target is unchanged. Put plainly: Binding affinity to APC (unknown origin) at 30 degC by ITC method. The gist of the method: as §2
The target is the same in assay [8]. In words: Binding affinity to His-tagged APC (unknown origin) by surface plasmon resonance assay. The gist of the method: as §1
In assay [9] the target is T2, APC/Asef (Homo sapiens) (UniProt P25054+Q9NR80). Put plainly: Inhibition of Flag-APC (303 to 876 residues) (unknown origin) /HA-Asef (170 to 632 residues) (unknown origin) interaction expressed in HEK293T cell lysates at 10 uM incubated for 2 hrs by coimmunoprecipitation assay. The gist of the method: (§3)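 HEK293T cells co-transfected with Flag-APC (303–876) and HA-Asef (170–632); lysed in RIPA after 24 h and lysate cleared. Supernatant incubated with compound (2 or 10 µM) or DMSO for 2 h at 4 °C, then anti-FLAG M2 gel overnight at 4 °C. Beads washed and proteins analysed by western blot (anti-HA, anti-Flag), single experiment.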

Assay [10] has as its target T1, Adenomatous polyposis coli protein. In words: Reversible binding affinity to His-tagged APC (unknown origin) by surface plasmon resonance assay. In outline:
as §1

Assay [11] has the same target. Put plainly: Binding affinity to APC (unknown origin) at 37 degC by ITC method. The gist of the method: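 ITC at 37 °C in 50 mM HEPES pH 7.5, 300 mM NaCl, 1 mM EDTA. Titrations were repeated three times.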
Assay [12] deals with T2, APC/Asef (Homo sapiens). Put plainly: Inhibition of Flag-APC (303 to 876 residues) (unknown origin) /HA-Asef (170 to 632 residues) (unknown origin) interaction expressed in HEK293T cell lysates incubated for 2 hrs by coimmunoprecipitation assay. In outline:
as §3

Assay [13] has as its target T1, Adenomatous polyposis coli protein. In words: Binding affinity to APC (unknown origin) assessed as intramolecular hydrogen bond formation by 1H nuclear magnetic resonance based hydrogen-deuterium-exchange assay.

Each structure is given as a SMILES string. Calls of active or inactive are those of the source. The rule behind the calls is not given here. Where a SMILES comes first, the peptide text is derived from it. The star is where a group is joined. Cbz = O=C(OCc1ccccc1)*

T1 sequence (P25054 whole entry): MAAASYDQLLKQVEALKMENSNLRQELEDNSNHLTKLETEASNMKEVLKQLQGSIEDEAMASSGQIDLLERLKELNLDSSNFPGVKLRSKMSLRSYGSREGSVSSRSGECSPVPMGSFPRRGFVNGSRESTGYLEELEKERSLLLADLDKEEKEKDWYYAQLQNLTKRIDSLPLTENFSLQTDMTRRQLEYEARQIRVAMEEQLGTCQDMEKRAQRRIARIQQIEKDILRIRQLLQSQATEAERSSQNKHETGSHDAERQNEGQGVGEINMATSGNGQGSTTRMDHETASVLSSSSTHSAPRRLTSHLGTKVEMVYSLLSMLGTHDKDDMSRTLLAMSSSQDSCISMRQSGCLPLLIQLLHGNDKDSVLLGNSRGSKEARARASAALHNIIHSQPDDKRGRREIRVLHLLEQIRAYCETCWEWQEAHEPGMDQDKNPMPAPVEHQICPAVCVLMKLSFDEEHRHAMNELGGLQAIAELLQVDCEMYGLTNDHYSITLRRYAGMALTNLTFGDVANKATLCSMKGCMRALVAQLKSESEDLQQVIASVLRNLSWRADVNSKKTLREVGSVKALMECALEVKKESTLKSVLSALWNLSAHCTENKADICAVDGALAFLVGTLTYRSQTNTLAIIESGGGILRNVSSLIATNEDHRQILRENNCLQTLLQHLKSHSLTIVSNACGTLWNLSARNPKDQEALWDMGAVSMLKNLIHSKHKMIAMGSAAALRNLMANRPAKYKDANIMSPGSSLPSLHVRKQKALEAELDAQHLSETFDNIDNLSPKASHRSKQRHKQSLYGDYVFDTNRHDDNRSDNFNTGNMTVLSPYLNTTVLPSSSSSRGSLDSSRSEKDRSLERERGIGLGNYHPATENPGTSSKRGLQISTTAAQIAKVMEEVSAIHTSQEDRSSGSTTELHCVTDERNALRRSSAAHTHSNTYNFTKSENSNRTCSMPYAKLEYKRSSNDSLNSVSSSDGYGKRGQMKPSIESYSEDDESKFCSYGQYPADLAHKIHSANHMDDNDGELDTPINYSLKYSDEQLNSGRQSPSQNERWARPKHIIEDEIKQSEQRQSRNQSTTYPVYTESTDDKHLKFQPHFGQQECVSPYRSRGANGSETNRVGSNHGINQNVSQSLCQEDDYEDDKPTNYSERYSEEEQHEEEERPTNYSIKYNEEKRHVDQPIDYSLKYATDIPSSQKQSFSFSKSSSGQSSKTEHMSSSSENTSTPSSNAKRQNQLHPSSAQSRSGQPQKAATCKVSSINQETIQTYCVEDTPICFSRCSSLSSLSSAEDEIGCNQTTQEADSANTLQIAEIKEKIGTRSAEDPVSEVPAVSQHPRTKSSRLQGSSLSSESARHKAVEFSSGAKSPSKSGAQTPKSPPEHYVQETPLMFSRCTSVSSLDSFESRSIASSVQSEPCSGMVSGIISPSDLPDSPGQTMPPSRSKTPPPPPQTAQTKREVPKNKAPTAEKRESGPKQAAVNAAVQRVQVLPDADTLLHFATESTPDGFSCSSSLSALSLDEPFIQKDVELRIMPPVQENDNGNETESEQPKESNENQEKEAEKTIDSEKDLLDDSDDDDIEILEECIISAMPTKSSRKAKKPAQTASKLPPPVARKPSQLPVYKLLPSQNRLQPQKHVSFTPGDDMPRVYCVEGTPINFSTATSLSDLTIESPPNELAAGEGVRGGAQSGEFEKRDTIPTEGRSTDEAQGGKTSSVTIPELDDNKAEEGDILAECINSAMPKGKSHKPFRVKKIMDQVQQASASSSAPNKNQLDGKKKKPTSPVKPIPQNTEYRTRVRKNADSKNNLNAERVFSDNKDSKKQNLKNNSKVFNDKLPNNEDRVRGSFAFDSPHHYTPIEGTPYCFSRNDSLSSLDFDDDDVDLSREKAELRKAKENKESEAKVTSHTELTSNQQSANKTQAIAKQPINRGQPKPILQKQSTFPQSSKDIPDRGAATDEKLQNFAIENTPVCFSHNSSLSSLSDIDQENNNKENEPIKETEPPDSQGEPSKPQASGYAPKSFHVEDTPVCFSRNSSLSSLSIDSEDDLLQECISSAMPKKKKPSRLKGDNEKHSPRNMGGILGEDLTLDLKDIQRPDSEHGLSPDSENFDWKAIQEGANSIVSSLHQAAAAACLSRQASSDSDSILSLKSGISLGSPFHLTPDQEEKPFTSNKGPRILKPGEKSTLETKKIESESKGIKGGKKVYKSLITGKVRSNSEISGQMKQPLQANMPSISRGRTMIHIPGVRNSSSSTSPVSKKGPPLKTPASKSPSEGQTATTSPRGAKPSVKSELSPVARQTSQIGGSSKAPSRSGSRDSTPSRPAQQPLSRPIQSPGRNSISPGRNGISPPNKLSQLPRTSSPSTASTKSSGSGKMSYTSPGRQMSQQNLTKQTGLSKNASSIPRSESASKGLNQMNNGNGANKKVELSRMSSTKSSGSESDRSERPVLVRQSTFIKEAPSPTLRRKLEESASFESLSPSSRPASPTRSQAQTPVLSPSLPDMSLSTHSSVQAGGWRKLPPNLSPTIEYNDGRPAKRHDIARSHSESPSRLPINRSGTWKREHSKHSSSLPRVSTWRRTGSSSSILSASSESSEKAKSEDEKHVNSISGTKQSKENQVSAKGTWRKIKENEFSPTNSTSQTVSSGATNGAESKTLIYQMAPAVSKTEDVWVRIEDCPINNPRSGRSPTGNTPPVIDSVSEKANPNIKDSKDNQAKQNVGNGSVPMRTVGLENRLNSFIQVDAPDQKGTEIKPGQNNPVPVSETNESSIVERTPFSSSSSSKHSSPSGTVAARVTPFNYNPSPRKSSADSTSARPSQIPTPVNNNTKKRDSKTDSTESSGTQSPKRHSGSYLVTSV

Turning to `CC(C)C[C@H](NC(=O)[C@H](C)NC(=O)[C@H](CCC(=O)O)NC(=O)CNC(=O)[C@H](C)NC(=O)OCc1ccccc1)C(=O)N[C@@H](Cc1ccc(O)cc1)C(=O)N[C@@H](CCC(=O)O)C(N)=O` (Cbz-AGEALYE-NH2), the TIME in assay [1] was 0.00333 h. Besides, the result in assay [2] was Active. Also, the values for the K in assay [3], in [4] and in assay [5] were 1.92 ×10⁵ /M/s, 4.71 ×10⁶ /M and 8.2 ×10⁻² /s, respectively. Also, in assay [6], the IC50 (usually the concentration that inhibits the measured activity by half) was 1090 nM. Also, the Kd – broadly, the concentration at which binding is half-saturated – came out at 210 nM in assay [7], 430 nM in [8] and 1800 nM in assay [11]. The inhibition result at APC/Asef (Homo sapiens) [9] was “Active”. Also, the Activity entry in [10] was “Dose-dependent effect”.

For the compound `CC(C)C[C@H](NC(=O)[C@H](CO)NC(=O)[C@H](CCC(=O)O)NC(=O)CNC(=O)[C@H](C)NC(=O)OCc1ccccc1)C(=O)N[C@@H](Cc1ccc(O)cc1)C(=O)N[C@@H](CCC(=O)O)C(N)=O` (Cbz-AGESLYE-NH2), the TIME in assay [1] worked out at 0.00417 h. The outcome in assay [2] and in [13] was Active. Moreover, the K turned out to be 3.05 ×10⁵ /M/s in assay [3], 8.21 ×10⁷ /M in assay [4] and 6.7 ×10⁻² /s in assay [5]. The compound also showed an IC50 in assay [6] of 250 nM. Moreover, the inhibition entry (at APC/Asef (Homo sapiens) [12]; in assay [10]) was “Dose-dependent effect” in each case. Also, the Kd in [7] was 12 nM; in assay [8] it was 220 nM; in assay [11], 210 nM.
